The text below walks through data of PMC2858063 (Steroids, 2010).

Entries after “also recorded” stand apart in the source; their conditions may differ. Where two headings read alike, the source gives them in different places.

Assay [1] addresses T1, hu-mPRα (Homo sapiens, UniProt Q86WK9).
T1 sequence (Q86WK9 1-346): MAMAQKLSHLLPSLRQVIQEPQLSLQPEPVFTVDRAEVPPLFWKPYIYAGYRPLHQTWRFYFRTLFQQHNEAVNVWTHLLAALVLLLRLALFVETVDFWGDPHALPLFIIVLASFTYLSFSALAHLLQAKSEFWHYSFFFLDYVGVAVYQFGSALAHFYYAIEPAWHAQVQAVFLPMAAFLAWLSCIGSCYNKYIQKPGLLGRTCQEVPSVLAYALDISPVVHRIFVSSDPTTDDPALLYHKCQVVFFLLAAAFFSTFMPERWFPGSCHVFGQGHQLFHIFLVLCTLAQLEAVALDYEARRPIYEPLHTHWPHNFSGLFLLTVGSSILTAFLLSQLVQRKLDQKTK
In words: hu-mPRα steroid binding assay. As to conditions: for RBA (Relative Binding Affinity): compared with progesterone (=100), human mPRα; for binding to hu-mPRα (in words): this study, Fig. 1, Table 1.

Assay [2] has as its target T1, hu-mPRα. In words: MAPK activation assay. In kind it is cell-based. The settings on record: 100 nM, 10 min, mPRα-transfected MDA-MB-231 cells. Put shortly:
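Control and mPRα-transfected MDA-MB-231 cells were serum-starved 5–6 days, then treated 10 min with progestins (100 nM; 1–100 nM for concentration-response), with EGF as positive control. Lysis was in RIPA buffer plus protease inhibitors. Lysate (10 μg/lane, non-reducing) ran on duplicate SDS gels, was blotted, and was probed for total or phospho-p42/44 with rabbit monoclonals, then HRP anti-rabbit 1 h. Detection was by chemiluminescence on film. Runs were repeated 3–4 times, with statistics versus vehicle.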

Assay [3] deals with T2, human nPR (Homo sapiens, UniProt P06401).
T2 sequence (P06401 679-933 limits assumed): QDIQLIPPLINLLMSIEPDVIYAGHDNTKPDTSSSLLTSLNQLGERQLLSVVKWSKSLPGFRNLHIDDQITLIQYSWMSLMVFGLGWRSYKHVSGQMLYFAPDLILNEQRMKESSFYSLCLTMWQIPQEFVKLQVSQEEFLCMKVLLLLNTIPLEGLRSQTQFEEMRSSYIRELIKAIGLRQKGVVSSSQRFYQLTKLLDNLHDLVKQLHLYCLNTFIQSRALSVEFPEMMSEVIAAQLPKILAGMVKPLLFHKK
In words: nPR steroid binding assay. The settings on record: that of progesterone.

A further assay concerns the target T3, human PR-B (Homo sapiens, UniProt P06401).
T3 sequence (P06401 1-933): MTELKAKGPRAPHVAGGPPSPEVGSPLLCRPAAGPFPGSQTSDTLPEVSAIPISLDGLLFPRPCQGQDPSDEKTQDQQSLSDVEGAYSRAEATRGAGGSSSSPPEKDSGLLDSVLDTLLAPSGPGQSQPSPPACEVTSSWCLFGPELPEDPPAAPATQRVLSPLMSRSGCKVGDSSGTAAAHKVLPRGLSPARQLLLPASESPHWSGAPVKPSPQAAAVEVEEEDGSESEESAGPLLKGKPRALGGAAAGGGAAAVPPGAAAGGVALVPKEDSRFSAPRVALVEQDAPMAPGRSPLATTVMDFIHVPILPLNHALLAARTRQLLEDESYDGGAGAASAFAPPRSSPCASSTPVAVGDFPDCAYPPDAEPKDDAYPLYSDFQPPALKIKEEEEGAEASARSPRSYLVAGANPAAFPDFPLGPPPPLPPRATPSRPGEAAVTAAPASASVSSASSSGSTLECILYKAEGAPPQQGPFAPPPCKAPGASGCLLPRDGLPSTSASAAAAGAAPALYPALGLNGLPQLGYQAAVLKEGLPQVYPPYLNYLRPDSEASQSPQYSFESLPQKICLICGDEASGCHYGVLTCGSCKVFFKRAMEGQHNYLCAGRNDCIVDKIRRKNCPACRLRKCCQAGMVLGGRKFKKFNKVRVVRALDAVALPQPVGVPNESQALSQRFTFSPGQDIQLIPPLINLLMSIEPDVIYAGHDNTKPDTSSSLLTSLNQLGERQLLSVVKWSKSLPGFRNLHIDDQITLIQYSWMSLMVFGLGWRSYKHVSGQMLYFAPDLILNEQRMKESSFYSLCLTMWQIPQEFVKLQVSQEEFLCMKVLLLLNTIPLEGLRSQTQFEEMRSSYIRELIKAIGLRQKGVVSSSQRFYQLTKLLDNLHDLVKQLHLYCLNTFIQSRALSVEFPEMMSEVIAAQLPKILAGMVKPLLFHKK
In words: nPR luciferase reporter assay. As to conditions: for nPR antagonist activity: 20 and 100 nM in the presence of 5 nM progesterone. The class given is cell-based. The method, boiled down:
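MCF-7 cells in phenol red-free DMEM were co-transfected with human PR-B vector (0.25 μg), MMTV-luciferase reporter (0.6 μg) and Renilla pRL-TK (0.5 μg). […] Cells grew overnight to 90% confluence. Dual-luciferase readings were taken, 10 s each. Firefly/Renilla ratio was reported, in triplicate.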

The target in assay [4] is T1, hu-mPRα. The settings on record: cited from earlier work; for binding affinity for nPR compared with mPRα: selectivity in words.
In assay [5] the target is T2, human nPR. The settings on record: cited from earlier work; for pIC50 (mean): 50% displacement of [3H] Org 2058, extracted from log RBA; for logRBA: RBA (%) compared with that of Org 2058 (=100%).

Regarding “18a-methylprogesterone [18a-Methylprogesterone (Org OE 64-0)]”, at hu-mPRα [1], the “RBA (Relative Binding Affinity)” value worked out at 2009% and the “binding to hu-mPRα (in words)” value was “affinities higher than that of progesterone”. Besides, the “MAPK activation (phosphorylation of ERK)” value at hu-mPRα [2] is “mPRα agonists”. Besides, at human nPR [3], the “relative binding affinity for nPR” value is reported as 20.8%.

Consider “19a-methylprogesterone [19a-Methylprogesterone (Org OD 13-0)]”, for which, at hu-mPRα [1], the “RBA (Relative Binding Affinity)” value is 92.7% and the “binding to hu-mPRα (in words)” value was “relatively high affinity”. At hu-mPRα [2], the “MAPK activation (phosphorylation of ERK)” value was “mPRα agonists”. The “relative binding affinity for nPR” value at human nPR [3] worked out at 2.3%. In addition, the nPR antagonist activity result on human PR-B is given as “weak antagonist activity”.

`C#CC1(O)CC[C@H]2[C@@H]3CCC4=CC(=O)CC[C@@H]4[C@H]3CC[C@@]21CC` (mixture of isomers) [norgestrel]: the “binding affinity for nPR compared with mPRα” value at hu-mPRα [4] is on record as “greater binding affinity for nPR than mPRα”.

Consider `CC(=O)[C@H]1CC[C@H]2[C@@H]3CCC4=CC(=O)[C@H](O)C[C@]4(C)[C@H]3CC[C@]12C` [2α-hydroxyprogesterone], for which the “binding to hu-mPRα (in words)” value at hu-mPRα [4] (earlier series) is reported as “poor binding”.

With `C[C@]12CC[C@H]3[C@@H](CC[C@H]4CC(=O)CC[C@@H]43)[C@@H]1CC[C@@H]2O` [5α-Dihydronandrolone], at human nPR [5], the “pIC50 (mean)” value is 6.50 and the logRBA is on record as −0.22.

With `C[C@]12CCC(=O)C[C@@H]1CC[C@@H]1[C@@H]2CC[C@]2(C)[C@@H](O)CC[C@@H]12` [5α-Dihydrotestosterone (DHT), 5α-Dihydrotestosterone], on human nPR [5], the “pIC50 (mean)” value is reported as 6.16 and the logRBA is −0.56.

Take `C=C[C@]12CCC(=O)C=C1CC[C@H]1[C@@H]3CC[C@H](C(C)=O)[C@@]3(C)CC[C@@H]12` [10-ethenyl-19-norprogesterone]: on hu-mPRα [1], the “RBA (Relative Binding Affinity)” value was found to be 257.7% and the “binding to hu-mPRα (in words)” value is reported as “affinities higher than that of progesterone”. In addition, on hu-mPRα [2], the “MAPK activation (phosphorylation of ERK)” value is listed as “mPRα agonists”. For the same compound, on human nPR [3], the “relative binding affinity for nPR” value is on record as 12.9%. Moreover, on human PR-B, the nPR antagonist activity entry is reported as “weak antagonist activity”.

Turning to `CC(=O)[C@H]1CC[C@H]2[C@@H]3CCC4=CC(=O)CC[C@]4(C)[C@H]3[C@@H](O)C[C@]12C` [11β-hydroxyprogesterone], the “lower binding affinity relative to progesterone” value on hu-mPRα [4] (mPRα, observed earlier) is listed as 10 fold.

Consider `C=C[C@]12CC[C@H]3[C@@H](CCC4=CC(=O)CC[C@@]43C)[C@@H]1CC[C@@H]2C(C)=O` [13-ethenyl-18-norprogesterone], for which, on hu-mPRα [1], the “RBA (Relative Binding Affinity)” value was 168.2% and the “binding to hu-mPRα (in words)” value is listed as “affinities higher than that of progesterone”. The “MAPK activation (phosphorylation of ERK)” value on hu-mPRα [2] is “mPRα agonists”. The nPR agonist activity result at human PR-B (PR-B and PRE-luciferase reporter in MCF-7 cells, 50 nM (19-CH2P4 also 1–50 nM)) is reported as “showed nPR agonist activity”.

Consider `CCC1CC2C3CCC4=CC(=O)CCC4C3CCC2(C)C1C(=O)CO` (stereo not drawn) [16α-ethyl-21-hydroxy-19-norpregn-4-ene-3,20-dione], for which, on hu-mPRα [4] (earlier series), the “binding to hu-mPRα (in words)” value is listed as “poor binding affinities”. The “binding affinity for nPR compared with mPRα” value on hu-mPRα [4] is reported as “greater binding affinity for nPR than mPRα”. Further, the logRBA at human nPR [5] is on record as 2.00.

Take `CC[C@]1(O)CC[C@H]2[C@@H]3CCC4=CC(=O)CC[C@@H]4[C@H]3CC[C@@]21C` [17-Hydroxy-19-nor-17α-pregn-4-en-3-one]: at human nPR [5], the “pIC50 (mean)” value is recorded as 8.24 and the logRBA was 1.52.

For the compound `CC(C)[C@@H]1C[C@H]2[C@@H]3CCC4=CC(=O)CC[C@@H]4[C@H]3CC[C@]2(C)[C@H]1O` [17β-Hydroxy-16α-isopropylestr-4-en-3-one], on human nPR [5], the “pIC50 (mean)” value is on record as 7.72 and the logRBA is recorded as 1.00.

Consider `C[C@]1(O)CC[C@H]2[C@@H]3CCC4=CC(=O)CC[C@@H]4[C@H]3CC[C@@]21C` [17β-Hydroxy-17α-methylestr-4-en-3-one], for which, on human nPR [5], the “pIC50 (mean)” value is 7.66 and the logRBA is reported as 0.94.

Take `CC(=O)[C@H]1CC[C@H]2[C@@H]3CCC4=CC(=O)CC[C@@H]4[C@H]3CC[C@]12C` [19-Norprogesterone]: the “binding affinity for nPR compared with mPRα” value on hu-mPRα [4] is “greater binding affinity for nPR than mPRα”. At human nPR [5], the “pIC50 (mean)” value is given as 8.53 and the logRBA is 1.81.

For the compound `C=CC[C@]1(O)CC[C@H]2[C@@H]3CCC4=CCCC[C@@H]4[C@H]3CC[C@@]21C` [Allylestrenol], on human nPR [5], the “pIC50 (mean)” value is 7.04 and the logRBA is 0.32.

With `C[C@]12CCC(=O)C=C1CC[C@@H]1[C@@H]2CC[C@]2(C)C(=O)CC[C@@H]12` [Androst-4-ene-3,17-dione], on hu-mPRα [1], the “binding to hu-mPRα (in words)” value is recorded as “unable to bind”. In addition, at human nPR [5], the “pIC50 (mean)” value is 6.02 and the logRBA is −0.70.

`C#C[C@]1(O)CC[C@H]2[C@@H]3CCC4=CC(=O)CC[C@]4(C)[C@H]3CC[C@@]21C` [Ethisterone]: the “binding affinity for nPR compared with mPRα” value on hu-mPRα [4] is “greater binding affinity for nPR than mPRα”.

For `CC[C@]1(O)CC[C@H]2[C@@H]3CCC4=CCCC[C@@H]4[C@H]3CC[C@@]21C` [Ethylestrenol], at human nPR [5], the “pIC50 (mean)” value was 7.21 and the logRBA is 0.49.

`C#C[C@]1(O)CC[C@H]2[C@@H]3CCC4=CCCC[C@@H]4[C@H]3CC[C@@]21C` [Lynestrenol]: on human nPR [5], the “pIC50 (mean)” value is recorded as 6.95 and the logRBA is recorded as 0.23.

For the compound `CC#C[C@]1(O)CC[C@H]2[C@@H]3CCC4=CC(=O)CCC4=C3[C@@H](c3ccc(N(C)C)cc3)C[C@@]21C` [Mifepristone], the “binding to hu-mPRα (in words)” value at hu-mPRα [4] (earlier series, listed as RU486) is “little or no affinity; also recorded: does not bind”.

`C[C@]12CC[C@H]3[C@@H](CCC4=CC(=O)CC[C@@H]43)[C@@H]1CC[C@@H]2O` [Nandrolone, 19-nortestosterone]: at human nPR [5], the “pIC50 (mean)” value was 7.20 and the logRBA was 0.48.

Turning to `CCC(=O)[C@@]1(C)CC[C@H]2[C@@H]3CCC4=CC(=O)CCC4=C3CC[C@@]21C` [Promegestone], the “binding to hu-mPRα (in words)” value at hu-mPRα [4] (earlier series, listed as R5020) is “little or no affinity; also recorded: poor binding affinities”. At human nPR [5], the “pIC50 (mean)” value is reported as 8.90 and the logRBA is reported as 2.18.

Regarding `C[C@]12CC[C@H]3[C@@H](CCC4=CC(=O)CC[C@@]43C)[C@@H]1CC[C@@H]2O` [Testosterone], on hu-mPRα [4] (progesterone = 100 %, earlier series), the “RBA for hu-mPRα” value is given as 22.4%. At human nPR [5], the “pIC50 (mean)” value is recorded as 6.02 and the logRBA is on record as −0.70.

Turning to `C#C[C@]1(O)CC[C@H]2[C@@H]3CCC4=CC(=O)CC[C@@H]4[C@H]3CC[C@@]21C` [norethisterone], the “binding affinity for nPR compared with mPRα” value on hu-mPRα [4] is reported as “greater binding affinity for nPR than mPRα”.
